A short description of series [1]: folding enthalpy; higher = less favourable; fluorescence melt of hairpins on a sequencing array, two-state fit. The settings on record: sodium 0.088 M. The method, boiled down:
(§1)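 Two-state fits, bootstrapped, provided melting temperature and folding enthalpy from Cy3 fluorescence normalised to pre-quench Cy3 and to control constructs. Library hairpins with annealed Cy3 and quencher oligos were imaged on a sequenced MiSeq flow cell in 50 mM Na-HEPES pH 8.0, 25 mM NaCl, at 2.5 °C intervals up to 60 °C. Four replicates were combined with inverse-variance weighting. A 9.35 °C upward shift was applied to fitted temperatures to match UV melts.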

The nature of series [2]: melting temperature; fluorescence melt of hairpins on a sequencing array, two-state fit, raised by 9.35 °C to match UV melts. Particulars: sodium 0.088 M. In outline:
as §1

Consider GGAGAGTCGAAAGACTCC (((..(((....)))))), for which the folding enthalpy in series [1] is -10.9 kcal/mol. Further, in series [2], the Tm is 46.6 °C.
Take GGAGATGCGAAAGCATCC (((..(((....)))))): the folding enthalpy in series [1] is -8.76 kcal/mol. For the same sequence, the Tm in series [2] is 46.6 °C.
On to GGAGATGGAAACACCTCC ((((.((....)).)))), for which, in series [1], the folding enthalpy is -29.7 kcal/mol. The Tm in series [2] is 39.7 °C.
For the sequence GGAGATGGAAACATCCCC ((.((((....)))).)), the folding enthalpy in series [1] was -26.6 kcal/mol. In series [2], the Tm stood at 41.3 °C.
For the sequence GGAGATGGAAACATTTCC (((.(((....))).))), the folding enthalpy in series [1] is -32.9 kcal/mol. Besides, the Tm in series [2] is 39.2 °C.
Consider GGAGATGGAAACGTTTCC (((.(.(....).).))), for which the folding enthalpy in series [1] was -16.5 kcal/mol. Also, the Tm in series [2] was determined as 32.9 °C.
With GGAGCACCGAAAGGTTCC (((..(((....)))))), in series [1], the folding enthalpy is -11.3 kcal/mol. Moreover, the Tm in series [2] was determined as 30.2 °C.
Consider GGAGCAGCGAAAGCTTCC (((..(((....)))))), for which, in series [1], the folding enthalpy is -13.8 kcal/mol. For the same sequence, in series [2], the Tm is 30.8 °C.
With GGAGCCCGAAAGGGTCC (((.(((....)))))), the folding enthalpy in series [1] was -18.9 kcal/mol. The Tm in series [2] turned out to be 59.9 °C.
With GGAGCCCGAAAGGGTTCC (((.(((....))).))), the folding enthalpy in series [1] is -25.7 kcal/mol. Besides, the Tm in series [2] came out at 68.4 °C.
The matching figures for GGAGCCGAAAGGCCCTCC ((((((....)))..))): -12.8 kcal/mol and 64.6 °C.
For GGAGCCGAAAGGCCGTCC ((((((....)))..))) the same measures were -9.47 kcal/mol and 36.3 °C.
For GGAGCCGAAAGGCCTCC ((((((....))).))) the same measures were -24.4 kcal/mol and 54.5 °C.
As to GGAGCCGGAAACGACCCC ((.(.((....)).).)), in series [1], the folding enthalpy was -15.5 kcal/mol. Further, the Tm in series [2] stood at 29.4 °C.
Take GGAGCGACGAAAGTCTCC (((..(((....)))))): in series [1], the folding enthalpy was -13.9 kcal/mol. Also, the Tm in series [2] came out at 36.6 °C.
With GGAGCGCGAAAGCGTTCC (((.(((....))).))), the folding enthalpy in series [1] is -35 kcal/mol. Moreover, the Tm in series [2] came out at 67.6 °C.
For GGAGGACGAAAGTCATCC (((.(((....))).))) the same measures were -33.3 kcal/mol and 61.4 °C.
Take GGAGGAGGAAACTCCCCC ((.((((....)))).)): the folding enthalpy in series [1] is -17.6 kcal/mol. Further, the Tm in series [2] amounted to 41.8 °C.
For GGAGGCACGAAAGTGTCC (((..(((....)))))), in series [1], the folding enthalpy was -12.6 kcal/mol. In addition, the Tm in series [2] was found to be 41 °C.
For GGAGGCGAAAGCCAGTCC ((((((....)))..))) the same measures were -10.6 kcal/mol and 34.1 °C.
The matching figures for GGAGGCGAAAGCCCTTCC ((((((....)))..))): -15.2 kcal/mol and 53.1 °C.
GGAGGCGAAAGCCGGTCC ((((((....)))..))): in series [1], the folding enthalpy was -9.6 kcal/mol. Besides, the Tm in series [2] came to 43.3 °C.
The matching figures for GGAGGCGGAAACACCCCC ((.((.(....).)).)): -12.8 kcal/mol and 26.6 °C.
As to GGAGGGAAACCTCC (((((....))))), the folding enthalpy in series [1] is -26.3 kcal/mol. For the same sequence, the Tm in series [2] came to 54.7 °C.
For GGAGGGCGAAAGCCTTCC (((.(((....))).))) the same measures were -24.9 kcal/mol and 61.9 °C.
Regarding GGAGGTCGAAAGACATCC (((.(((....))).))), the folding enthalpy in series [1] was -38.7 kcal/mol. Moreover, the Tm in series [2] is 57.5 °C.
Turning to GGAGGTCGAAAGACTTCC (((.(((....))).))), the folding enthalpy in series [1] was -37.5 kcal/mol. Further, in series [2], the Tm was 53.5 °C.
For the sequence GGAGTACGAAAGTATCC (((.(((....)))))), the folding enthalpy in series [1] is -22.7 kcal/mol. In addition, the Tm in series [2] was 38.5 °C.
As for GGAGTACGAAAGTATTCC (((.(((....))).))), the folding enthalpy in series [1] was -33.1 kcal/mol. Moreover, in series [2], the Tm turned out to be 49.2 °C.
Take GGAGTAGAAATACTCC ((((((....)))))): the folding enthalpy in series [1] was -32.6 kcal/mol. Also, the Tm in series [2] was 52 °C.
With GGAGTAGGAAACTACTCC (((((((....))))))), the folding enthalpy in series [1] is -46.4 kcal/mol. For the same sequence, the Tm in series [2] was 59 °C.
GGAGTCCGAAAGGATCC (((.(((....)))))): the folding enthalpy in series [1] was -21.6 kcal/mol. For the same sequence, the Tm in series [2] came out at 47.8 °C.
On to GGAGTCCGAAAGGATTCC (((.(((....))).))), for which, in series [1], the folding enthalpy is -47.8 kcal/mol. Besides, the Tm in series [2] was determined as 55.7 °C.
The matching figures for GGAGTCGAAAGACATCC ((((((....))).))): -18.2 kcal/mol and 42.8 °C.
Regarding GGAGTCGAAAGACGATCC ((((((....)))..))), the folding enthalpy in series [1] was -12.3 kcal/mol. In series [2], the Tm came to 46 °C.
Turning to GGAGTCGAAAGACGGTCC ((((((....)))..))), the folding enthalpy in series [1] was -14.1 kcal/mol. The Tm in series [2] was 39.2 °C.
The matching figures for GGAGTCGGAAACGACCCC ((.((((....)))).)): -15.2 kcal/mol and 54.4 °C.

(Values after the array DNA melting data of Ke et al. (doi:10.1101/2024.01.08.574731).)
